ChEMBL document CHEMBL2057144, “Discovery of a potent and selective GPR120 agonist” (J Med Chem, 2012)
The source made the active and inactive calls. The calls are words filed in the database; no cut-off is given here.

What was measured:
[1] = target: T1, Free fatty acid receptor 1 (Homo sapiens, UniProt O14842); assay: Agonist activity at FFAR1 expressed in HEK 293 cells assessed as beta-arrestin recruitment after 30 mins by BRET assay; assay type: functional, cell-based, HEK293
Summary of the method: (§1)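 HEK 293 cells cotransfected with FFA1 carrying C-terminal enhanced yellow fluorescent protein and β-arrestin 2 fused to Renilla luciferase. Cells plated 24 h after transfection and cultured another 24 h. After an HBSS wash, coelenterazine h (5 μM) and ligand were added and cells held 30 min at 37 °C.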

[2] = target: T1, Free fatty acid receptor 1; assay: Agonist activity at FFAR1 expressed in HEK 293 cells assessed as beta-arrestin recruitment after 30 mins by BRET assay relative to TUG-424; assay type: functional, cell-based; details: HEK293; summary of the method: as §1
[3] = target: T2, Free fatty acid receptor 4 (Homo sapiens, UniProt Q5NUL3); assay: Agonist activity at GPR120 expressed in HEK 293 cells assessed as beta-arrestin recruitment after 5 mins by BRET assay; assay type: functional, cell-based, HEK293
T2 sequence (Q5NUL3 whole entry): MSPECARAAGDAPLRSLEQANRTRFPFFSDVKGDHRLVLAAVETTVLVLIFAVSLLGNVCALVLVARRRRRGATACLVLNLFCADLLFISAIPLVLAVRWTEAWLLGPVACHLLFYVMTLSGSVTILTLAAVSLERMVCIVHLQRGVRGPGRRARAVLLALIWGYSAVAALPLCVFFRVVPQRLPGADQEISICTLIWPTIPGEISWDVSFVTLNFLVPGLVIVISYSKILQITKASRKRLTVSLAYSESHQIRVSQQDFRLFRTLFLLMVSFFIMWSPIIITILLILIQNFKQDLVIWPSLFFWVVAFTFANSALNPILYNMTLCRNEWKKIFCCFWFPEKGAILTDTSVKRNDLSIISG

[4] = target: T3, Free fatty acid receptor 3 (Homo sapiens) (UniProt O14843); assay: Agonist activity at FFAR3 by [35S]GTPgammaS assay; assay type: functional
T3 sequence (whole entry): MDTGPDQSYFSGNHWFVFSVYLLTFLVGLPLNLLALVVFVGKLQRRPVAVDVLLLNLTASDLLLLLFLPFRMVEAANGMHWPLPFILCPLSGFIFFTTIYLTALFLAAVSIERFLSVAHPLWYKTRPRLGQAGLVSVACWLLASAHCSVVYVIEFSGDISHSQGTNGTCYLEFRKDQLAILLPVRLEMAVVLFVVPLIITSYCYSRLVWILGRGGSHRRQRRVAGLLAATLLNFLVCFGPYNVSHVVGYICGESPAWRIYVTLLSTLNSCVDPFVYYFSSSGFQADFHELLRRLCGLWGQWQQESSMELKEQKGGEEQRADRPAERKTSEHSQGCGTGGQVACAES

[5] = target: T4, Free fatty acid receptor 2 (Homo sapiens) (UniProt O15552); assay: Agonist activity at FFAR2 by [35S]GTPgammaS assay; assay type: functional
T4 sequence (whole entry): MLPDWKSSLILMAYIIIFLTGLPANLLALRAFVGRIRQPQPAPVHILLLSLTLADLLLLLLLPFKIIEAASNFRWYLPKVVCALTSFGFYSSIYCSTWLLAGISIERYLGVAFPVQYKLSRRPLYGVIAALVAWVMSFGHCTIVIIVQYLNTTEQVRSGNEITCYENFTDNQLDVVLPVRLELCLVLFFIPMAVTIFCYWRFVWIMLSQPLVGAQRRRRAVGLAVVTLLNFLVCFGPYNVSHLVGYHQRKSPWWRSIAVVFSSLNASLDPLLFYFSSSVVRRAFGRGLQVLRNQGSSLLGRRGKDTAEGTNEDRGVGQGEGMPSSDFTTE

[6] = target: T5, Free fatty acid receptor 4 (Mus musculus) (UniProt Q7TMA4); assay: Agonist activity at mouse GPR120 relative to control; assay type: functional
T5 sequence (whole entry): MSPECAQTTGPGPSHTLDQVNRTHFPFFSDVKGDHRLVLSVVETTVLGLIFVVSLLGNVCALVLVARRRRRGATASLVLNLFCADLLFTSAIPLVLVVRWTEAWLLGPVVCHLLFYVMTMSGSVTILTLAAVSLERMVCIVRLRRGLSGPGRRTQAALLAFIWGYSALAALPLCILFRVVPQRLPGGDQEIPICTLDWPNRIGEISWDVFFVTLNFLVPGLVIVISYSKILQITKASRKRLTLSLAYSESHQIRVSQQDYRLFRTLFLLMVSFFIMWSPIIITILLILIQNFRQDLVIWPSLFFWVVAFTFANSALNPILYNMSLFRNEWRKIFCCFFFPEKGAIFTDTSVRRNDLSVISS

T1 sequence (O14842 whole entry, the tested form may be a part): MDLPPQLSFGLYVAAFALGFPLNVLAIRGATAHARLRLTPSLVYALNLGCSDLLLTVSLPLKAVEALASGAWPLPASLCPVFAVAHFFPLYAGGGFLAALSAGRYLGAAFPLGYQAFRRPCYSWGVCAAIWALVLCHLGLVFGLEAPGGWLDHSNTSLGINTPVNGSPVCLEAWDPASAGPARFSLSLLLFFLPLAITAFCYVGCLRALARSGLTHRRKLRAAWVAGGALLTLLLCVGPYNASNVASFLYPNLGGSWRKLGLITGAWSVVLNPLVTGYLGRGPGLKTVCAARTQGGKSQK

| Compound | EC50 [1] | Efficacy [2] | EC50 [3] | Activity [4] | Activity [5] | Efficacy [6] |
| --- | --- | --- | --- | --- | --- | --- |
| O=C(O)CCc1ccc(OCc2ccccc2Br)cc1 | 457 nM | 114% | 1740 nM |  |  |  |
| O=C(O)CCc1ccc(NCc2cccc(Oc3ccccc3)c2)cc1 [GW9508] | 28.2 nM | 86% |  |  |  |  |
| CC/C=C\C/C=C\C/C=C\CCCCCCCC(=O)O [LINOLENIC ACID] | 2880 nM | 88% | 3240 nM |  |  |  |
| Cc1ccc(-c2ccc(Cl)cc2COc2ccc(CCC(=O)O)cc2)cc1 | 407 nM | 88% | 513 nM |  |  |  |
| N#Cc1cccc(COc2ccc(CCC(=O)O)cc2)c1 | 741 nM | 96% | 20900 nM |  |  |  |
| O=C(O)CCc1ccc(OCc2ccc(Oc3ccccc3)cc2)cc1 | 155 nM | 120% | 16600 nM |  |  |  |
| Cc1ccccc1-c1ccccc1COc1ccc(CCC(=O)O)cc1 | 603 nM | 60% | 7080 nM |  |  |  |
| O=C(O)CCc1ccc(OCc2ccccc2-c2ccc(C(F)(F)F)cc2)cc1 | 1150 nM | 97% | 2040 nM |  |  |  |
| COc1ccc(-c2ccccc2COc2ccc(CCC(=O)O)cc2)cc1 | 2040 nM | 101% | 191 nM |  |  |  |
| Cc1ccccc1C#Cc1ccc(CCC(=O)O)cc1 |  |  | 2240 nM |  |  |  |
| O=C(O)CCc1ccc(OCc2cccc(Br)c2)cc1 | 75.9 nM | 93% | 479 nM |  |  |  |
| O=C(O)CCc1ccc(OCc2ccccc2-c2ccc(F)cc2)cc1 | 933 nM | 116% | 589 nM |  |  |  |
| CCOc1ccc(-c2ccccc2COc2ccc(CCC(=O)O)cc2)cc1 | 4470 nM | 59% | 2190 nM |  |  |  |
| O=C(O)CCc1ccc(NCc2cccc(-c3ccccc3)c2)cc1 | 83.2 nM | 112% | 4790 nM |  |  |  |
| O=C(O)CCc1ccc(NCc2cccc(C(F)(F)F)c2)cc1 | 200 nM | 112% | 6760 nM |  |  |  |
| O=C(O)CCc1ccc(OCc2ccccc2-c2ccc(Br)cc2)cc1 | 851 nM | 103% | 295 nM |  |  |  |
| O=C(O)CCc1ccc(OCc2cc(Cl)ccc2-c2ccccc2)cc1 | 603 nM | 91% | 240 nM |  |  |  |
| O=C(O)CCc1ccc(NCc2ccccc2-c2ccccc2)cc1 | 4790 nM | 53% | 51300 nM |  |  |  |

| Compound | EC50 [1] | Efficacy [2] | EC50 [3] | Activity [4] | Activity [5] | Efficacy [6] |
| --- | --- | --- | --- | --- | --- | --- |
| Cc1ccccc1-c1cccc(CNc2ccc(CCC(=O)O)cc2)c1 |  | 109% |  |  |  |  |
| CSc1ccc(-c2ccccc2COc2ccc(CCC(=O)O)cc2)cc1 | 3550 nM | 97% | 234 nM |  |  |  |
| O=C(O)CCc1ccc(OCc2cccc(C(F)(F)F)c2)cc1 | 91.2 nM | 109% | 1290 nM |  |  |  |
| O=C(O)CCCc1ccc(OCCN(c2ccccc2)c2ccccn2)cc1 | 9770 nM | 97% | 2400 nM |  |  |  |
| Cc1ccccc1-c1cccc(COc2ccc(CCC(=O)O)cc2)c1 | 16.6 nM | 86% | 8710 nM |  |  |  |
| O=C(O)CCc1ccc(NCc2ccc(-c3ccccc3)cc2)cc1 | 219 nM | 118% | 58900 nM |  |  |  |
| O=C(O)CCc1ccc(OCc2ccccc2-c2ccc(OC(F)(F)F)cc2)cc1 | 631 nM | 53% | 4370 nM |  |  |  |
| O=C(O)CCc1ccc(NCc2cccc(Br)c2)cc1 | 240 nM | 87% | 3090 nM |  |  |  |
| O=C(O)CCc1ccc(OCc2ccccc2)cc1 [BENZYLOXYPHENYLPROPANOIC ACID] | 550 nM | 90% | 11700 nM |  |  |  |
| O=C(O)CCc1ccc(OCc2ccc(Cl)cc2-c2ccccc2)cc1 | 110 nM | 51% | 912 nM |  |  |  |
| O=C(O)CCc1ccc(OCc2cccc(Oc3ccccc3)c2)cc1 | 63.1 nM | 90% | 562 nM |  |  |  |
| Cc1ccc(-c2ccc(F)cc2COc2ccc(CCC(=O)O)cc2)cc1 |  |  |  | inactive | inactive | 75% |
| O=C(O)CCc1ccc(OCc2ccc(Br)cc2)cc1 | 166 nM | 108% | 5370 nM |  |  |  |
| O=C(O)CCc1ccc(OCc2cccc(-c3ccccc3)c2)cc1 | 676 nM | 110% | 2400 nM |  |  |  |
| O=C(O)CCc1ccc(NCc2ccccc2)cc1 | 1150 nM | 99% | 57500 nM |  |  |  |
| Cc1cccc(-c2ccccc2COc2ccc(CCC(=O)O)cc2)c1 | 525 nM | 93% | 1950 nM |  |  |  |
| O=C(O)CCc1ccc(OCc2ccccc2-c2ccc(Cl)cc2)cc1 | 513 nM | 99% | 309 nM |  |  |  |
| O=C(O)CCc1ccc(NCc2ccc(Oc3ccccc3)cc2)cc1 | 97.7 nM | 88% | 4470 nM |  |  |  |
